Results on six compounds are retold here after ChEMBL document CHEMBL1156932, “Structure based drug design: development of potent and selective factor IXa (FIXa) inhibitors” (J Med Chem, 2010).

The pKi is the Ki on a negative log10 scale, so that one unit is a factor of ten. For orientation: Cmax means the maximum level reached in the sampled fluid or tissue. What is called AUC(0-inf) is total exposure, with the tail of the curve extrapolated. The low end stands for less exposure, the high end for more exposure. As usually defined, the clearance is the volume of plasma or blood freed of the substance per unit of time. The low end stands for inefficient removal, the high end for efficient removal. A word on the half-life: it is the time needed for the level to fall by half in the phase considered. The low end stands for fast loss, the high end for slow loss.

One data set concerns the target Coagulation factor IX (Homo sapiens, UniProt P00740). The experiment in a line: Inhibition of human recombinant factor 9a by amidolytic assay.
Data set [1] can be described thus: Selectivity ratio of Ki for uPA to Ki for human recombinant factor 9a.
Data set [2] in a line: Protein binding in human plasma. In kind it is ADME, cell-free. The note with it: read-out: PPB (converted).
The nature of data set [3]: Selectivity ratio of Ki for factor 10a to Ki for human recombinant factor 9a.
For data set [4], the target named is Urokinase-type plasminogen activator (Homo sapiens, UniProt P00749).
Data set [5] relates to Plasma. The experiment in a line: Anticoagulant potency in human plasma assessed as concentration required to double the thrombin time. In kind it is functional. An outline of the steps: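 Plasma from citrated blood of healthy volunteers, centrifuged at 2000g for 10 min and kept on ice. Plasma incubated 2 min at 37 C, then thrombin reagent added. Clotting time monitored at 660 nm on an automated analyzer.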

The subject of data set [6] is Plasma. The experiment in a line: Anticoagulant potency in human plasma assessed as concentration required to double the prothrombin time. In kind it is functional. An outline of the steps: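 Citrated plasma from healthy volunteers, centrifuged at 2000g for 10 min and held on ice. Plasma incubated 3 min at 37 C before addition of thromboplastin PT reagent (Thromborel S). Clot formation followed at 660 nm in an automated coagulation analyzer.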

Data set [7] concerns Plasma. The experiment in a line: Anticoagulant potency in human plasma assessed as concentration required to double the […]. In kind it is functional. An outline of the steps: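 Citrated plasma from healthy volunteers, centrifuged at 2000g for 10 min and held on ice. Plasma incubated 1 min at 37 C, aPTT reagent (FSL) added, then 3 min at 37 C. Clotting started with 0.025 M CaCl2. Clot formation read at 660 nm on an automated coagulation analyzer.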

A further data set has as its target Coagulation factor X (Homo sapiens, UniProt P00742). The experiment in a line: Inhibition of factor 10a by amidolytic assay. An outline of the steps: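 […] taken as the mean of at least three experiments. Variation between runs stated as under 10%.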
Data set [8] is described as follows: Cmax in anesthetized Sprague-Dawley rat at 5 mg/kg, iv. In kind it is ADME, organism-based. More on the design: dose 5 mg/kg, route intravenous. The note with it: in vivo. An outline of the steps:
(§1)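 Bolus iv injection over 15 s into anesthetised rats, 3 per group. Citrated blood taken under anesthesia predose and at 2, 5, 15, 30 min and 1, 2, 3 h. Plasma obtained by centrifugation at 1700g, 20 C, 5 min, then stored at -80 C. Two acetonitrile precipitations before drug measurement. Parameters derived by noncompartmental analysis of concentration–time curve.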

Data set [9] in a line: AUC (0 to infinity) in anesthetized Sprague-Dawley rat at 5 mg/kg, iv. In kind it is ADME, organism-based. More on the design: dose 5 mg/kg, route intravenous, time infinity. To be noted: plasma. An outline of the steps:
as §1

Data set [10] can be described thus: Metabolic stability in human liver assessed as turnover. In kind it is ADME, tissue-based. To be noted: read-out: Stability.
Data set [11] is described as follows: Clearance in anesthetized Sprague-Dawley rat at 5 mg/kg, iv. In kind it is ADME, organism-based. More on the design: dose 5 mg/kg, route intravenous. To be noted: in vivo. Summed up:
as §1

Data set [12] can be described thus: Half life in anesthetized Sprague-Dawley rat at 5 mg/kg, iv. In kind it is ADME, organism-based. More on the design: dose 5 mg/kg, route intravenous. The note with it: in vivo. An outline of the steps:
as §1

Structures are written as SMILES. pKi: −log10 of the molar value.

Coagulation factor IX, sequence (P00740 47-191 limits assumed): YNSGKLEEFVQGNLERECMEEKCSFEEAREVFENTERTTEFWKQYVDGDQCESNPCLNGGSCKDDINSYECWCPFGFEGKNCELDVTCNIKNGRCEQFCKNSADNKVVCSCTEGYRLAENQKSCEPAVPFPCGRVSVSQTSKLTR
Coagulation factor IX, sequence (P00740 227-461 limits assumed): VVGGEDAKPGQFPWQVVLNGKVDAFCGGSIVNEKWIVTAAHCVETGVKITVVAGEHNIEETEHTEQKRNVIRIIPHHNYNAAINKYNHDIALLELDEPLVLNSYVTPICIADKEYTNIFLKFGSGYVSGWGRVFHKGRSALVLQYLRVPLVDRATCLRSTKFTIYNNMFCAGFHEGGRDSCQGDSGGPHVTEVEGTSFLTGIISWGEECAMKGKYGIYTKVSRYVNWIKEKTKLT
Coagulation factor X, sequence (P00742 41-179 limits assumed): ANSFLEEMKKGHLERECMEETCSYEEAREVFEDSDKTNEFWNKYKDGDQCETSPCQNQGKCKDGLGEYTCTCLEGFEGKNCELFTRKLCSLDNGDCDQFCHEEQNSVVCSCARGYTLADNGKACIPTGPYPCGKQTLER
Coagulation factor X, sequence (P00742 235-488 limits assumed): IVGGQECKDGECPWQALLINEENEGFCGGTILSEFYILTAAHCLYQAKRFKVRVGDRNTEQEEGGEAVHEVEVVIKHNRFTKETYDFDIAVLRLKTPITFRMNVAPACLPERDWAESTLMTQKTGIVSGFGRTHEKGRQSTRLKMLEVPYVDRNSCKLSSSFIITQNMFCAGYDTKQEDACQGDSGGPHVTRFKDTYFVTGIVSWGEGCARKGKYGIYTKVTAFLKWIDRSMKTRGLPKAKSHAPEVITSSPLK

Take `Cc1nn(C)c(CNC(C)C)c1NC(=O)OCC(Oc1cccc2sc(C(=N)N)cc12)c1ccccc1` (stereo not given): the pKi on Coagulation factor IX is 8.52; in data set [4], 6.82; on Coagulation factor X it was 5.79. The Ratio Ki was found to be 50 in data set [1] and 542 in data set [3]. Further, the fraction unbound in data set [2] is 0.04. The Activity in the data set with Plasma [5] worked out at 25 µM; with Plasma [6], 29 µM; with Plasma [7] it was 5.9 µM.
Turning to `Cc1n[nH]c(C)c1NC(=O)OCC(Oc1cccc2sc(C(=N)N)cc12)c1ccccc1` (stereo not given), the pKi at Coagulation factor IX is 8.10; in [4] it was 7.24; on Coagulation factor X it was 5.55. Moreover, the figures for the Ratio Ki in [1] and in data set [3] were 7 and 360, respectively. Further, in [2], the fraction unbound is 0.05. Also, the Activity is greater than 80 µM in the data set on Plasma [5], 63 µM in the data set with Plasma [6] and 11.7 µM with Plasma [7].
Take `CNCc1c(NC(=O)OCC(Oc2cccc3sc(C(=N)N)cc23)c2ccccc2)c(C)nn1C` (stereo not given): the pKi at Coagulation factor IX is 8.30; in data set [4], 6.81; on Coagulation factor X, 5.62. The Ratio Ki in data set [1] was 31; in data set [3], 475. Moreover, in data set [2], the fraction unbound was 0.05. Further, the Activity with Plasma [5] stood at 56 µM; in the data set with Plasma [6], 42 µM; in the data set on Plasma [7], 7.7 µM.
For `N=C(N)c1cc2c(OC(COC(=O)Nc3ccc(F)cc3)c3ccccc3)cccc2s1` (stereo not given), the pKi at Coagulation factor IX is 8.10; in data set [4], 6.11; at Coagulation factor X, 5.77. Moreover, the Ratio Ki in data set [1] stood at 98; in data set [3], 213. Also, in data set [8], the peak level (Cmax) was 10.5 µM. The AUC(0-inf) in data set [9] was 5.19 µM·h. For the same compound, the metabolised in data set [10] came to 11%. In [11], this compound displayed a clearance of 32.4 mL/min/kg. For the same compound, the half-life in data set [12] is 5.5 h.
Consider `N=C(N)c1cc2c(OC(COC(=O)Nc3ccccc3CN3CCNCC3)c3ccccc3)cccc2s1` (stereo not given), for which the results for the pKi (on Coagulation factor IX; in data set [4]; on Coagulation factor X) were 8.52, 6.08 and 6.45, respectively. In addition, the Ratio Ki in [1] turned out to be 278; in data set [3], 118. The fraction unbound in data set [2] was 0.05. Also, the results for the Activity in the data set with Plasma [5], in the data set on Plasma [6] and in the data set with Plasma [7] were 20 µM, 17 µM and 5 µM, respectively.
`Cc1cc(NC(=O)OCC(Oc2cccc3sc(C(=N)N)cc23)c2ccccc2)n(C)n1` (stereo not given): the pKi on Coagulation factor IX is 8.00; in data set [4], 6.77; on Coagulation factor X it was 5.69. The Ratio Ki in data set [1] was determined as 17; in [3] it was 205. Moreover, the Cmax in data set [8] is 5.19 µM. The compound also displayed an AUC(0-inf) in [9] of 0.951 µM·h. Moreover, the fraction unbound in [2] was 0.04. The metabolised in data set [10] came to 18%. Moreover, the Activity was found to be 60 µM in the data set on Plasma [5], 57 µM with Plasma [6] and 12.8 µM in the data set on Plasma [7]. In [11], this compound came in with a clearance of 129 mL/min/kg. In addition, in data set [12], the half-life was 2.1 h.
